ChEMBL document CHEMBL4038268, “Methylpyrrole inhibitors of BET bromodomains” (Bioorg Med Chem Lett, 2017)
Active and inactive are the calls of the source. No cut-off for these calls is given here.

Columns and labels:
[1] = molecular target: T1, Bromodomain-containing protein 4 (Homo sapiens, UniProt O60885); experiment: Inhibition of BRD4 (unknown origin) expressed in human H1299 cells co-expressing HPV16-LCR/E2 after 24 hrs by Bright Glo-luciferase reporter gene assay; assay type: cell-based
Summary of the method: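 Target-engagement reporter in an H1299-derived line carrying a stably integrated E2 expression cassette and an HPV-LCR-driven luciferase reporter. The read-out is BRD4-dependent E2-mediated transcriptional repression. EC50 is the mean of two measurements.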

MX1 = experiment: Antiproliferative activity against human MX1 cells incubated over 72 hrs by Cell Titre Glo luminescence assay; assay type: functional, cell-based; conditions: MX1, 72 h
Summary of the method: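 Triple-negative breast cancer line MX-1 grown 3 days with compound. Proliferation read with the CellTiter-Glo kit. EC50 is the mean of two measurements.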

[2] = molecular target: T1, Bromodomain-containing protein 4; experiment: Binding affinity to His-tagged BRD4 BD1-BD2 (K57 to K550 residues) (unknown origin) after 1 hr by Alexa-647-conjugated probe based TR-FRET assay
Liver = experiment: Unbound intrinsic clearance in mouse liver microsomes; assay type: ADME, microsome
[3] = Permeability of the compound; assay type: physicochemical; conditions: not told; read-out: permeability
[4] = molecular target: T1, Bromodomain-containing protein 4; experiment: Binding affinity to Ile,Leu,Val,Met-[13C-methyl]-labelled BRD4 BD2 (352 to 457 residues) (unknown origin) expressed in Escherichia coli BL21 (DE3) by NMR method
[5] = Half life in mouse at 3 mg/kg, iv; assay type: ADME, organism-based; conditions: in vivo
Mus musculus = experiment: Unbound AUC in mouse at 10 mg/kg, po; assay type: ADME, organism-based; conditions: in vivo
[6] = Oral bioavailability in mouse at 10 mg/kg; assay type: ADME, organism-based; conditions: in vivo

| Compound | EC50 [1] [nM] | Ki [2] [nM] | other results |
| --- | --- | --- | --- |
| Cc1[nH]c(-c2cc(S(C)(=O)=O)ccc2Oc2ccc(F)cc2F)cc1C(N)=O | 4500 | 2200 | EC50 (MX1): 3200 nM; CL free (Liver): 100 mL/min/kg |
| CCNC(=O)c1ccc(Oc2ccccc2)c(-c2[nH]c(C)c3c2CCCC3=O)c1 | 1400 | 250 | EC50 (MX1): 1400 nM |
| Cc1[nH]c(-c2ccccc2Oc2ccccc2)c2c1C(=O)CCC2 | 280 | 440 | – |
| CCS(=O)(=O)Nc1ccc(Oc2ccc(F)cc2F)c(-c2cn(C)c3c(=O)[nH]ccc23)c1 | – | 11 | – |
| Cc1[nH]c(-c2cc(S(C)(=O)=O)ccc2Oc2ccc(F)cc2F)c2c1C(=O)CCC2 | 1400 | 460 | EC50 (MX1): 570 nM; CL free (Liver): 1400 mL/min/kg |
| Cc1[nH]c(-c2cc(NS(C)(=O)=O)ccc2Oc2ccc(F)cc2F)c2cn[nH]c(=O)c12 | 280 | 16 | EC50 (MX1): 92 nM; Papp [3]: 6.1 ×10⁻⁶ cm/s; CL free (Liver): > 250 mL/min/kg |
| Cn1cc(-c2ccccc2Oc2ccccc2)c2cc[nH]c(=O)c21 | 1100 | 120 | EC50 (MX1): 580 nM; Papp [3]: 13 ×10⁻⁶ cm/s; CL free (Liver): 106700 mL/min/kg |
| COC(=O)c1ccc(Oc2ccccc2)c(-c2[nH]c(C)c3c2CCCC3=O)c1 | 2000 | 91 | – |
| Cc1[nH]c(-c2ccccc2Oc2ccccc2)cc1C(N)=O | 450 | 270 | – |
| Cc1[nH]c(-c2cc(NS(C)(=O)=O)ccc2Oc2ccc(F)cc2F)cc1C(N)=O | 2300 | 370 | – |
| Cc1[nH]c(-c2cc(NS(C)(=O)=O)ccc2Oc2ccc(F)cc2F)c2c1C(=O)NCC2 | 420 | 84 | – |
| Cc1[nH]c(-c2ccccc2N)c2c1C(=O)CCC2 | 7100 | 9500 | – |
| COC(=O)C[C@@H]1N=C(c2ccc(Cl)cc2)c2c(sc(C)c2C)-n2c(C)nnc21 | – | 17 | – |
| Cc1[nH]c(-c2cc(NS(C)(=O)=O)ccc2Oc2ccccc2)c2cn[nH]c(=O)c12 | 180 | 30 | – |
| Cc1[nH]c(-c2ccccc2Oc2ccccc2)c2cn[nH]c(=O)c12 | 220 | 37 | – |
| Cn1cc(-c2cc(S(C)(=O)=O)ccc2Oc2ccccc2)c2cc[nH]c(=O)c21 | 91 | 17 | – |
| Cc1[nH]c(-c2ccccc2Oc2ccccc2)c2c1C(=O)NCC2 | 280 | 340 | – |
| Cc1[nH]c(-c2c(N)cccc2Oc2ccccc2)cc1C(N)=O | 2100 | 1600 | – |
| Cc1[nH]c(-c2ccccc2Oc2ccc(Cl)cc2)cc1C(N)=O | 280 | 410 | – |

| Compound | EC50 [1] [nM] | Ki [2] [nM] | other results |
| --- | --- | --- | --- |
| CC(=O)c1cc(-c2ccccc2N)[nH]c1C | – | 21000 | Activity [4]: Active |
| Cc1[nH]c(-c2cc(NS(C)(=O)=O)ccc2Oc2ccccc2)c2nc[nH]c(=O)c12 | 410 | 150 | – |
| CCS(=O)(=O)Nc1ccc(Oc2ccc(F)cc2)c(-c2cn(C)c3c(=O)[nH]ccc23)c1 | 47 | 5.5 | half-life [5]: 5.6 h; fAUC (Mus musculus): 0.06 µM·h; bioavailability [6]: 33% |
| Cc1[nH]c(-c2cc(N)ccc2Oc2ccccc2)c2c1C(=O)CCC2 | 300 | 210 | EC50 (MX1): 230 nM |
| Cc1[nH]c(-c2ccccc2Nc2ccccc2)cc1C(N)=O | 2800 | 450 | – |
| Cc1[nH]c(-c2ccccc2N)cc1C(N)=O | > 10000 | 22000 | EC50 (MX1): > 10000 nM |
| Cc1[nH]c(-c2ccccc2Oc2ccccc2)c2nc[nH]c(=O)c12 | 1600 | 1100 | EC50 (MX1): 1200 nM; Papp [3]: 100 ×10⁻⁶ cm/s; CL free (Liver): > 6170 mL/min/kg |
| Cc1[nH]c(-c2cc(N)ccc2Oc2ccccc2)cc1C(N)=O | 880 | 420 | – |
| CCS(=O)(=O)Nc1ccc(Oc2ccccc2)c(-c2[nH]c(C)c3c(=O)[nH]ncc23)c1 | 75 | 10 | EC50 (MX1): 52 nM; Papp [3]: 9.5 ×10⁻⁶ cm/s; CL free (Liver): 800 mL/min/kg |
| CCOC(=O)c1[nH]c(C)c2c1CCCC2=O | – | 25000 | Activity [4]: Active |
| Cn1cc(-c2cc(CS(C)(=O)=O)ccc2Oc2ccc(F)cc2F)c2cc[nH]c(=O)c21 | 40 | 11 | Papp [3]: 40 ×10⁻⁶ cm/s; CL free (Liver): 400 mL/min/kg |
| Cc1[nH]c(-c2cc(NS(C)(=O)=O)ccc2Oc2ccccc2)cc1C(N)=O | 1400 | 280 | – |
| Cc1[nH]c(-c2cc(S(C)(=O)=O)ccc2Oc2ccc(F)cc2F)c2cn[nH]c(=O)c12 | 750 | 77 | EC50 (MX1): 390 nM; Papp [3]: 12 ×10⁻⁶ cm/s; CL free (Liver): 617 mL/min/kg |
| Cc1[nH]c(-c2cc(NS(C)(=O)=O)ccc2Oc2ccccc2)c2c1C(=O)NCC2 | 120 | 41 | – |
| Cc1[nH]c(-c2ccccc2Oc2ccccc2)c2cc[nH]c(=O)c12 | 700 | 450 | – |
| Cc1[nH]c(-c2ccccc2)cc1C(N)=O | – | 12000 | – |
| Cn1cc(-c2cc(NS(C)(=O)=O)ccc2Oc2ccc(F)cc2F)c2cc[nH]c(=O)c21 | 46 | 17 | – |
| Cc1[nH]c(-c2cc(NS(C)(=O)=O)ccc2Oc2ccc(F)cc2F)c2c1C(=O)CCC2 | 75 | 97 | – |
